Data from ChEMBL document CHEMBL1125247, “Muscarinic cholinergic agonists and antagonists of the 3-(3-alkyl-1,2,4-oxadiazol-5-yl)-1,2,5,6-tetrahydropyridine type. Synthesis and structure-activity relationships” (J Med Chem, 1991).

What was measured:
[1] = target: Muscarinic acetylcholine receptor M3 (Cavia porcellus) (UniProt Q8VH26); assay: Antagonist activity at muscarinic acetylcholine receptor in isolated guinea pig ileum.; format: functional, tissue-based
Outline: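 Isolated guinea pig ileum in tyrode solution; agonist dose-response curves built sequentially with 30-s contact time. Antagonist added to the tyrode 5 min before agonist responses were retested. K_B from regression analysis using at least four points, n = 4-8 per point.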

[2] = target: Muscarinic acetylcholine receptor; assay: In Vitro binding affinity to the muscarinic acetylcholine receptor site in rat brain by using [3H]QNB as the radioligand.; format: tissue-based
[3] = target: Muscarinic acetylcholine receptor (Rattus norvegicus) (UniProt P08482+P08483+P08485+P08911+P10980)
[4] = target: Muscarinic acetylcholine receptor; assay: (§1) Agonist activity at muscarinic acetylcholine receptor in isolated guinea pig ileum.; format: functional, tissue-based, Cavia porcellus
[5] = target: Muscarinic acetylcholine receptor; assay: In vitro binding affinity to muscarinic acetylcholine receptor site in rat brain assayed using [3H]oxotremorine-M as the radioligand.; format: tissue-based
[6] = target: Muscarinic acetylcholine receptor (Cavia porcellus); assay: Antagonistic activity at muscarinic acetylcholine receptor in isolated guinea pig ileum.
[7] = target: Muscarinic acetylcholine receptor; assay: as §1; format: functional, tissue-based, Cavia porcellus; remark: listed apart in the source
Outline: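 Isolated ileum in Tyrode solution. Cumulative-free sequential agonist dose-response curves, 30-s contact time per dose. Contraction read out; EC50 derived from the curves. Efficacy expressed as percent of maximal contraction relative to the full agonist acetylcholine.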

[8] = target: Muscarinic acetylcholine receptor (Cavia porcellus); assay: Antagonist activity at muscarinic acetylcholine receptor in isolated guinea pig ileum.

Chain of Muscarinic acetylcholine receptor M3 (Cavia porcellus) (Q8VH26 1-587): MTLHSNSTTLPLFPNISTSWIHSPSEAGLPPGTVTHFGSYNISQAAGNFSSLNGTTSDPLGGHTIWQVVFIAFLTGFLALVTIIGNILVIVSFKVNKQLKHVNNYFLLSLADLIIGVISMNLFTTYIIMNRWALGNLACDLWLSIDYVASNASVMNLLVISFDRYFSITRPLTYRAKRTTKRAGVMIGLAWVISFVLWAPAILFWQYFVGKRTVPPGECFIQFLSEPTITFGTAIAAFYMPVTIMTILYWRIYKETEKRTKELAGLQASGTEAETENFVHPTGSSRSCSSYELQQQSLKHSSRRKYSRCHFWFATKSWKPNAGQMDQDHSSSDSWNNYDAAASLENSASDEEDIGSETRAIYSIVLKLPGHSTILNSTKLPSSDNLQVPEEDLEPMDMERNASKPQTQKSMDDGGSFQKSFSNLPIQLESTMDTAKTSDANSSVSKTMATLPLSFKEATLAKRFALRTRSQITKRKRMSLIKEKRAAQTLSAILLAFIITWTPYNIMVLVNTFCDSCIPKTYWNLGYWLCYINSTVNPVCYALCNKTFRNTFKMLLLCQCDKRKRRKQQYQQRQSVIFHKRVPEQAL

Row | SMILES | Kb [1] [µM] | IC50 [2] [µM] | Muscarinic agonist index [3] | EC50 [4] [µM] | IC50 [5] [µM] | Kb [6] [µM] | EC50 [7] [µM] | Kb [8] [µM]
1 | CC(C)c1noc(C2=CCCN(C)C2)n1.O=C(O)C(=O)O | 0.2 | 15.8 | 14 | > 30 | 0.182 | – | – | –
2 | CCCCc1noc(C2=CCC(C)N(C)C2)n1 (configuration not stated) | 0.13 | 10.2 | 11 | > 30 | 0.145 | – | – | –
3 | CN1CCC=C(c2nc(C3CCC3)no2)C1.O=C(O)C(=O)O | – | 12.9 | 11 | – | 0.191 | 0.65 | > 30 | –
4 | COCCc1noc(C2=CCCN(C)C2)n1.O=C(O)C(=O)O | – | 41.5 | 47 | 0.72 | 0.144 | – | – | –
5 | CCCCCCCc1noc(C2=CCCN(C)C2)n1.O=C(O)C(=O)O | – | 9.1 | 52 | 0.13 | 0.0283 | – | – | –
6 | CCCCc1noc(C2=CCC3CCC2N3C)n1 (configuration not stated) | 0.22 | 8.9 | 8 | > 30 | 0.181 | – | – | –
7 | CCCCc1noc(C2CN3CCC2CC3)n1 (configuration not stated) | 0.07 | 1.5 | 4 | – | 0.0585 | – | > 30 | –
8 | CCCCCc1noc(C2=CCCN(C)C2)n1.O=C(O)C(=O)O | – | 6.7 | 29 | 0.62 | 0.0369 | – | – | –
9 | CCCCc1noc(C2=CC(C)CNC2)n1 (configuration not stated) | – | 64.3 | 15 | > 30 | 0.685 | – | – | –
10 | Cc1noc(C2=CCCN(C)C2)n1.O=C(O)C(=O)O | – | 41 | 540 | 0.032 | 0.0123 | – | – | –
11 | CN1CCC=C(c2nc(C3CC3)no2)C1.O=C(O)C(=O)O | 0.15 | 6.8 | 14 | > 30 | 0.078 | – | – | –
12 | CCOCCc1noc(C2=CCCN(C)C2)n1.O=C(O)C(=O)O | – | 42.8 | 65 | 1.28 | 0.107 | – | – | –
13 | Cc1nc(C2=CCCN(C)C2)no1.O=C(O)C(=O)O | – | 401 | 68 | > 30 | 0.955 | – | – | 8
14 | CN1CCC=C(c2nc(C3CCCC3)no2)C1.O=C(O)C(=O)O | 1.55 | 10.8 | 15 | > 30 | 0.102 | – | – | –
15 | CCCCc1noc(C2=CCCNC2)n1 | – | 25.3 | 339 | 0.32 | 0.0121 | – | – | –
16 | CN1CCC=C(c2nc(CC3CC3)no2)C1.O=C(O)C(=O)O | – | 11.3 | 235 | 1 | 0.0078 | – | – | –
17 | CCCCc1noc(C2=CCCN(C)C2)n1.O=C(O)C(=O)O | – | 15.8 | 181 | 0.15 | 0.0141 | – | – | –
18 | CCCCc1noc(C2=CCCN(CC)C2)n1 | 0.7 | 20.6 | 39 | > 30 | 0.0862 | – | – | –
19 | CCCc1nc(C2=CCCN(C)C2)no1.O=C(O)C(=O)O | 3.38 | 88 | 80 | > 30 | 0.681 | – | – | –
20 | COCc1noc(C2=CCCN(C)C2)n1.O=C(O)C(=O)O | – | 66.9 | 249 | 0.42 | 0.0435 | – | – | –
21 | CCCc1noc(C2=CCCN(C)C2)n1.O=C(O)C(=O)O | – | 17.4 | 447 | 0.1 | 0.0063 | – | – | –
22 | CN1CCC=C(c2nc(C3CCCCCC3)no2)C1.O=C(O)C(=O)O | 0.16 | 16 | < 3 | > 30 | > 0.85 | – | – | –
23 | CCc1noc(C2=CCCN(C)C2)n1.O=C(O)C(=O)O | – | 35.3 | 520 | 0.2 | 0.011 | – | – | –
24 | CCc1nc(C2=CCCN(C)C2)no1.O=C(O)C(=O)O | – | 156 | 26 | > 30 | 0.954 | – | – | 5.75
25 | CN1CCC=C(c2nc(C(C)(C)C)no2)C1.O=C(O)C(=O)O | 0.2 | 9 | 5 | > 30 | 0.286 | – | – | –
26 | CCCCCCCCc1noc(C2=CCCN(C)C2)n1.O=C(O)C(=O)O | – | 11 | 30 | 1.46 | 0.0599 | – | – | –
